Compounds with a hit are over-represented: about 3.8% of the library has one in this group of screens.
Beta cell apopt: inhibitors of cytokine-induced beta cell apoptosis, primary screen, luminescence | INS-1E cytokine-induced death, ATP luminescence, 48 h; percent of positive-control rescue, neutral wells zero | protection from apoptosis, % (test concentration not listed) | 300,000 compounds, 0.8% hits | AID 435005, 2010;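 active = Every replicate reaches about 75%, or at least half do and their mean reaches it too, limit read from the data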;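 note: 0% = cytokine-treated negative control wells and 100% = positive control rescue; higher means more ATP so stronger rescue from cytokine killing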
MC4R antag cAMP: MC4R antagonists of cAMP signaling, primary screen, cell-based, TR-FRET, antagonist arm of biased-ligand search. Melanocortin receptor 4 (Homo sapiens), P32245. MC4R-expressing cells, MTII-stimulated cAMP, LANCE TR-FRET. inhibition, % at 6.5 µM. 360,000 compounds, 0.48% hits;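 active = inhibition above its plate's cutoff, the mean of tested wells on that plate plus 3 SD, cut at about 29% in these data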;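 note: 0% = Melanotan II alone and 100% = Melanotan II plus saturating MCL0020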
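Assay system: U2OS cells stably expressing human melanocortin 4 receptor (MC4R) / Dosing: 6.5 µM / Timing: compound 30 min, challenge 1 h, detection 1 h / Measured by: Eu-cAMP/anti-cAMP TR-FRET, emission 671 nm / Replicates: singlicate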
CSC inhib: cancer stem cell viability inhibitors, primary screen, luminescence; 300,000 compounds, 1.1% hits; inhibition, % at 7.5 µM; cancer stem cell-like cells viability; AID 2717, 2010; in the data active = inhibition above about 75%; tested in HMLE shEcad cells
TMEM16A act: TMEM16A chloride channel activators or potentiators, primary screen, cell-based, HTS; B-score at 10 µM; Anoctamin-1 (Mus musculus), Q8BHY3; HEK293 TMEM16A/YFP-H148Q/I152L, iodide quench fluorescence; stronger effect = lower value; AID 623877, 2012; 340,000 compounds, 0.3% hits;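 active = fluorescence-ratio B-score plate-corrected deviation score at least 3 library SD below zero, with starting fluorescence score within 5 deviations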;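 note: channel opened by trigger with iodide after compound preincubation; score built on the fluorescence ratio of max minus min over baseline; more negative score means more quench and so TMEM16A activation or potentiation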
Target sequence (Q8BHY3 whole entry, looked up): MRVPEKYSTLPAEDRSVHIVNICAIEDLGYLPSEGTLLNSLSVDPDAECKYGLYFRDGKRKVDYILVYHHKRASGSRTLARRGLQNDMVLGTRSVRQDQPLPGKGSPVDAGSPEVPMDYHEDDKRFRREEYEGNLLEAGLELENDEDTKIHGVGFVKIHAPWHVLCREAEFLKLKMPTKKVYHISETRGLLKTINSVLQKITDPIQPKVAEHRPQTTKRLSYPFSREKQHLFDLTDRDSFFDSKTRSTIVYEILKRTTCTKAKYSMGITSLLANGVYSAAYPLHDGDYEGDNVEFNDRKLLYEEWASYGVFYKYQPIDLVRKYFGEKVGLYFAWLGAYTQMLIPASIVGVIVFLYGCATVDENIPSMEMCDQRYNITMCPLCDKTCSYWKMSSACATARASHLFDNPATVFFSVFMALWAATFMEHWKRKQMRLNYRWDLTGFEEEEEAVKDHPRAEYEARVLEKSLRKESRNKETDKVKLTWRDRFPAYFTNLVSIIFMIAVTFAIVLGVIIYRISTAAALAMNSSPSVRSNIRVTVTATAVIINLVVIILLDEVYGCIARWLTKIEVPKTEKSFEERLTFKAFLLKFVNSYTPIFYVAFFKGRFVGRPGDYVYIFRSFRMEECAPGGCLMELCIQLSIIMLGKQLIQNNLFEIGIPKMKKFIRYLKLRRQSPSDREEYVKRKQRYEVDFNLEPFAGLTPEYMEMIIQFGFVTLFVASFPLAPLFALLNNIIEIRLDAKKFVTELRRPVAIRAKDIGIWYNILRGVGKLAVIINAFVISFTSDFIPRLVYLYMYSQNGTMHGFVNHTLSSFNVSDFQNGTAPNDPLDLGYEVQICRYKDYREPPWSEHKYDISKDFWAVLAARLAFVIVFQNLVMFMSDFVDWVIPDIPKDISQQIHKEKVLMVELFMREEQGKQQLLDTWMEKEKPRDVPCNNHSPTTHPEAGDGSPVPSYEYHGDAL
MC4R barr agon: MC4R agonists recruiting beta-arrestin, primary screen, cell-based, luminescence, agonist arm of biased-ligand search; Melanocortin receptor 4 (Homo sapiens), P32245; U2OS MC4R beta-arrestin complementation; percent of melanotan II response, DMSO zero; activation, % at 8.9 µM; 360,000 compounds, 0.98% hits; AID 540308, 2011;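 active = activation above a per-plate cutoff, the mean activation of sample wells on that plate plus 3 SD, cut at about 8% in these data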
ANO1 block: TMEM16A chloride channel inhibitors, primary screen, cell-based, HTS; Anoctamin-1 (Mus musculus), Q8BHY3; HEK293 TMEM16A/YFP iodide influx fluorescence, ionomycin; normalized B-score (activity score, 25-100; higher = stronger inhibition) at 10 µM; 310,000 compounds, 1.2% hits; AID 588511, 2011;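 active = ratio plate-corrected score three or more library SD toward inhibition, starting fluorescence score within five deviations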;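 note: score derived from kinetic fluorescence span divided by baseline fluorescence per well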
cAMP nonselect: nonselective cAMP signaling inhibitors, parental cells, counter-screen for MC4R biased antagonist project, cell-based, TR-FRET, U2OS, forskolin, triplicate; shares compounds with MC4R antag cAMP; LANCE TR-FRET; inhibition, % at 6.5 µM; 1,600 compounds, 26% hits; AID 602193, 2012;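 active = mean inhibition over triplicates above the low-control well mean plus 3 SD, set per campaign, cut at about 13% in these data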;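 note: signal is single emission at 671 nm which falls as cellular cAMP rises; 0% = forskolin-stimulated wells and 100% = buffer without forskolin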
MC4R antag conf: MC4R cAMP antagonists, retest, confirmation, cell-based, TR-FRET; shares compounds with MC4R antag cAMP; MC4R-expressing cells, MTII-stimulated cAMP; inhibition, % at 6.5 µM; 1,600 compounds, 27% hits; in the data active = inhibition above about 29%;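 note: 0% = agonist stimulated wells alone and 100% = agonist stimulated wells plus saturating reference antagonist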
The depositor's hits bear a star; i = inactive; nt = not tested or not shown.

SMILES	Beta cell apopt	MC4R antag cAMP	CSC inhib	TMEM16A act	MC4R barr agon	ANO1 block	cAMP nonselect	MC4R antag conf
O=C(Nc1nnc(SCc2ccc(F)cc2)s1)c1cnccn1	0.8	31.9*	8.1	i	-0.1	i	-4.1	-10.8
O=C1NC(=O)/C(=C/c2ccc(-c3cc(C(=O)O)ccc3Cl)o2)S1	1.3	2.7	-7.7	i	0.2	i	nt	nt
O=C(Nc1ccc(Nc2ccccc2)cc1)c1ccc(Cl)c([N+](=O)[O-])c1	0.1	9.9	50.4	i	-0.5	i	nt	nt
COc1ccc(-c2csc(NC(=O)c3ccc(N4C(=O)CCC4=O)cc3)n2)cc1	-1.9	50.5*	-18.4	i	1.3	i	24.8*	41.6*
CCCN(CC(=O)Nc1ccccc1C)C(=O)CCCc1c[nH]c2ccccc12	-2.6	8.7	0.8	i	-2.1	nt	nt	nt
COC(=O)c1ccccc1-c1ccc(/C=N/NC(=O)c2cc3ccccc3o2)o1	-4.6	4.7	nt	i	-0.6	i	nt	nt
CC1CCN(C(=O)CSc2nnc(-c3ccccc3F)o2)CC1	-4.4	-2.3	-21.9	i	-0.4	i	nt	nt
Cc1cc(=O)c(C(=O)Nc2cccc(N3CCCC3=O)c2)nn1-c1ccccc1Cl	-4.5	-10.8	nt	i	4.7	nt	nt	nt
Cc1cccc(NC(=O)CSc2nnc3ccc(-c4cccnc4)nn23)c1	nt	5.4	nt	nt	-0.2	nt	nt	nt
COC(=O)c1sc(N2C(=O)C(O)=C(C(=O)c3ccc(C)o3)C2c2ccc(OC)c(OC)c2)nc1C (stereo unspecified)	0.4	187.9*	-9.0	i	-2.8	i	-0.1	-16.4
Cc1ccc2c(c1)-n1c(nc3ccccc3c1=O)C(CC(C)C)NC2=O (stereo unspecified)	-7.1	nt	nt	nt	nt	nt	nt	nt
CC1CCN(C(=O)c2ccc3c(c2)NC(=O)/C(=C/c2ccccc2)S3)CC1	19.6	35.4*	65.0	i	8.8*	i	-1.4	1.6
CN(CCC#N)C(=O)COC(=O)c1ccccc1C(=O)c1ccc(Cl)c([N+](=O)[O-])c1	-5.3	33.5*	43.7	i	-4.3	i	23.6*	4.7
O=C1NCCN(CC2CCN(CCc3ccccc3)CC2)C1=O	nt	3.3	nt	nt	-2.4	nt	nt	nt
CC(C)c1cc(C(=O)OCC(=O)NC(=O)NCc2ccco2)c(O)c(C(C)C)c1	-0.2	20.9	-9.5	i	-2.1	i	nt	nt
O=C(Nc1ccccc1-c1ccccc1)c1ccc(Cl)c([N+](=O)[O-])c1	2.5	55.7*	1.0	i	0.0	i	30.9*	74.3*
CCC(C)n1c(=O)c2sccc2n2c(CCCC(=O)N3CCC(C(N)=O)CC3)nnc12 (stereo unspecified)	-3.9	-2.9	-14.9	i	0.6	i	nt	nt
CSCCC(NC(=O)c1ccc([N+](=O)[O-])cc1Cl)C(=O)OCC(=O)C12CC3CC(CC(C3)C1)C2 (stereo unspecified)	-5.3	33.1*	-11.2	i	1.9	i	-3.2	1.8
CC1CCCC(NC(=O)CSc2ccc(F)cc2)C1C (stereo unspecified)	3.0	32.2*	-11.6	i	1.1	i	4.0	6.1
CCCC[C@@H]1C=C(C(=O)O)[C@H](c2ccc(Br)cc2)N1S(=O)(=O)c1ccc(C)cc1	nt	-4.5	nt	nt	-0.3	nt	nt	nt
COc1ccc(-c2cc(C(=O)OCC(=O)N3CCCCC3)c3ccccc3n2)cc1OC	13.0	36.9*	nt	i	-0.3	nt	3.0	14.6
CC1CCN(CCCNC(=O)C2CC(=O)N(CCc3ccccc3)C2)CC1 (stereo unspecified)	-0.8	4.3	-4.4	i	-2.2	i	nt	nt
